The test system of assay [1] is Escherichia coli. Briefly: Ability to support the growth of Escherichia coli strain RWB7 from 50&500 uM stock solution was determined in growth response assay; No growth around disc. The class given is functional, organism-based. In outline:
(§1)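 Disc growth-promotion assay on Escherichia coli K12 strains. Each strain was seeded in a soft nutrient agar overlay on nutrient agar plates. The overlay contained 0.1 mM deferriferrichrome A to make the plates iron deficient. Filter paper discs were each loaded with 10 μL of a 50–500 μM aqueous siderophore solution, with hydroxamate content checked by the ferric perchlorate reagent at 480 nm. Plates were incubated at 37 °C, and the diameter of the growth zone was scored at 12 and 24 h.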

The subject of assay [2] is Escherichia coli. Nature of the assay: Ability to support the growth of Escherichia coli strain RW 193 from 50&500 uM stock solution was determined in growth response assay. The class given is functional. In outline: as §1
Assay [3] concerns Escherichia coli. Nature of the assay: Ability to support the growth of Escherichia coli strain AN193 from 50&500 uM stock solution was determined in growth response assay; No growth around disc. The class given is functional, organism-based. In outline:
as §1

The subject of assay [4] is Escherichia coli. Nature of the assay: Ability to support the growth of Escherichia coli strain BNV3040 from 50&500 uM stock solution was determined in growth response assay. The format is functional. In outline:
as §1

Assay [5] deals with Escherichia coli. Briefly: Ability to support the growth of Escherichia coli strain BN3300 from 50&500 uM stock solution was determined in growth response assay; No growth around disc. The format is functional, organism-based. In outline: as §1
Assay [6] deals with Escherichia coli. Nature of the assay: Ability to support the growth of Escherichia coli strain BN3300 from 200 uM stock solution was determined in growth response assay; No growth around disc. The class given is functional, organism-based. The procedure, abridged: as §1
Assay [7] relates to Escherichia coli. Nature of the assay: Ability to support the growth of Escherichia coli strain BNV3040 from 200 uM stock solution was determined in growth response assay. The format is functional. The procedure, abridged: as §1
For assay [8], the system named is Escherichia coli. Briefly: Ability to support the growth of Escherichia coli strain RWB7 from 200 uM stock solution was determined in growth response assay; No growth around disc. The class given is functional, organism-based. In outline: as §1
Assay [9] relates to Escherichia coli. Briefly: Ability to support the growth of Escherichia coli strain RWV193 from 200 uM stock solution was determined in growth response assay. The format is functional. In outline:
as §1

Assay [10] has as its system Escherichia coli. Briefly: Ability to support the growth of Escherichia coli strain RW 193 from 50 uM stock solution was determined in growth response assay. The format is functional. The procedure, abridged:
as §1

For assay [11], the system named is Escherichia coli. Briefly: Ability to support the growth of Escherichia coli strain RWV193 from 50 uM stock solution was determined in growth response assay. The format is functional. The procedure, abridged:
as §1

In assay [12] the test system is Escherichia coli. Nature of the assay: Ability to support the growth of Escherichia coli strain RWB7 from 50 uM stock solution was determined in growth response assay; No growth around disc. The class given is functional, organism-based. The procedure, abridged: as §1
The test system of assay [13] is Escherichia coli. Nature of the assay: Ability to support the growth of Escherichia coli strain BNV3040 from 50 uM stock solution was determined in growth response assay. The format is functional. The procedure, abridged: as §1
Assay [14] concerns Escherichia coli. Nature of the assay: Ability to support the growth of Escherichia coli strain AN193 from 50 uM stock solution was determined in growth response assay. The format is functional. In outline:
as §1

For assay [15], the system named is Escherichia coli. Nature of the assay: Ability to support the growth of Escherichia coli strain BN3300 from 50 uM stock solution was determined in growth response assay; No growth around disc. The format is functional, organism-based. In outline:
as §1

The test system of assay [16] is Escherichia coli. Nature of the assay: Ability to support the growth of Escherichia coli strain BNV3040 from 134 uM stock solution was determined in growth response assay. The format is functional. The procedure, abridged: as §1
Assay [17] concerns Escherichia coli. Nature of the assay: Ability to support the growth of Escherichia coli strain AN193 from 134 uM stock solution was determined in growth response assay; No growth around disc. The format is functional, organism-based. In outline:
as §1

The test system of assay [18] is Escherichia coli. Briefly: Ability to support the growth of Escherichia coli strain BN3300 from 134 uM stock solution was determined in growth response assay; No growth around disc. The class given is functional, organism-based. The procedure, abridged:
as §1

The subject of assay [19] is Escherichia coli. Nature of the assay: Ability to support the growth of Escherichia coli strain RW 193 from 134 uM stock solution was determined in growth response assay. The format is functional. The procedure, abridged: as §1
The test system of assay [20] is Escherichia coli. Nature of the assay: Ability to support the growth of Escherichia coli strain RWB7 from 134 uM stock solution was determined in growth response assay; No growth around disc. The class given is functional, organism-based. In outline: as §1
The test system of assay [21] is Escherichia coli. Nature of the assay: Ability to support the growth of Escherichia coli strain RWV193 from 380 uM stock solution was determined in growth response assay; No growth around disc. The format is functional, organism-based. The procedure, abridged: as §1
Assay [22] deals with Escherichia coli. Briefly: Ability to support the growth of Escherichia coli strain BN3300 from uM stock solution was determined in growth response assay; No growth around disc. The class given is functional, organism-based. In outline: as §1
The test system of assay [23] is Escherichia coli. Briefly: Ability to support the growth of Escherichia coli strain RW 193 from 380 uM stock solution was determined in growth response assay; No growth around disc. The format is functional, organism-based. In outline: as §1
Assay [24] relates to Escherichia coli. Nature of the assay: Ability to support the growth of Escherichia coli strain AN193 from 380 uM stock solution was determined in growth response assay; No growth around disc. The format is functional, organism-based. In outline: as §1
Assay [25] concerns Escherichia coli. Nature of the assay: Ability to support the growth of Escherichia coli strain RWB7 from 380 uM stock solution was determined in growth response assay; No growth around disc. The format is functional, organism-based. In outline:
as §1

The subject of assay [26] is Escherichia coli. Nature of the assay: Ability to support the growth of Escherichia coli strain BNV3040 from 380 uM stock solution was determined in growth response assay; No growth around disc. The class given is functional, organism-based. In outline:
as §1

Assay [27] deals with Escherichia coli. Briefly: Ability to support the growth of Escherichia coli strain AN193 from 100 uM stock solution was determined in growth response assay; No growth around disc. The class given is functional, organism-based. The procedure, abridged: as §1
Assay [28] concerns Escherichia coli. Briefly: Ability to support the growth of Escherichia coli strain RWV193 from 100 uM stock solution was determined in growth response assay. The class given is functional. In outline:
as §1

The test system of assay [29] is Escherichia coli. Nature of the assay: Ability to support the growth of Escherichia coli strain RWB7 from 100 uM stock solution was determined in growth response assay; No growth around disc. The format is functional, organism-based. The procedure, abridged:
as §1

Assay [30] concerns Escherichia coli. Nature of the assay: Ability to support the growth of Escherichia coli strain BN3300 from 100 uM stock solution was determined in growth response assay; No growth around disc. The class given is functional, organism-based. In outline:
as §1

Assay [31] concerns Escherichia coli. Nature of the assay: Ability to support the growth of Escherichia coli strain RW 193 from 130 uM stock solution was determined in growth response assay; No growth around disc. The format is functional, organism-based. In outline:
as §1

For assay [32], the system named is Escherichia coli. Nature of the assay: Ability to support the growth of Escherichia coli strain RWB7 from 130 uM stock solution was determined in growth response assay; No growth around disc. The class given is functional, organism-based. In outline:
as §1

Assay [33] has as its system Escherichia coli. Nature of the assay: Ability to support the growth of Escherichia coli strain BN3300 from 130 uM stock solution was determined in growth response assay; No growth around disc. The format is functional, organism-based. The procedure, abridged: as §1
The test system of assay [34] is Escherichia coli. Briefly: Ability to support the growth of Escherichia coli strain BNV3040 from 130 uM stock solution was determined in growth response assay; No growth around disc. The class given is functional, organism-based. In outline:
as §1

The test system of assay [35] is Escherichia coli. Briefly: Ability to support the growth of Escherichia coli strain AN193 from 130 uM stock solution was determined in growth response assay; No growth around disc. The format is functional, organism-based. The procedure, abridged: as §1
Assay [36] concerns Escherichia coli. Briefly: Ability to support the growth of Escherichia coli strain RWV193 from 130 uM stock solution was determined in growth response assay; No growth around disc. The class given is functional, organism-based. In outline:
as §1

Assay [37] has as its system Escherichia coli. Briefly: Ability to support the growth of Escherichia coli strain AN193 from 50 uM stock solution was determined in growth response assay; No growth around disc. The format is functional, organism-based. In outline: as §1
The subject of assay [38] is Escherichia coli. Briefly: Ability to support the growth of Escherichia coli strain BN3300 from […] was determined in growth response assay. The format is functional. The procedure, abridged:
as §1

Regarding `CN(O)C(=O)CCCCCNC(=O)CC(CC(=O)NCCCCCC(=O)N(C)O)C(=O)NCCCCCC(=O)N(C)O`, the Inhibitory diameter result is “Not toxic” with Escherichia coli [1], “Not toxic” in the assay on Escherichia coli [3], 25 mm with Escherichia coli [4] and “Not toxic” with Escherichia coli [5]. In addition, the growth zone diameter with Escherichia coli [2] came out at 25 mm.
As to `CC(=O)N(O)CCCNC(=O)CC(O)(CC(=O)NCCCN(O)C(C)=O)C(=O)O` [SCHIZOKINEN], the Inhibitory diameter result in the assay with Escherichia coli [6] and with Escherichia coli [8] was “Not toxic” each time. For the same molecule, the growth zone diameter with Escherichia coli [7] and in the assay on Escherichia coli [9] was 25 mm each time.
As for `CC(=O)N(O)CCCC1NC(=O)C(CCCN(O)C(C)=O)NC1=O` (centres undefined), the figures for the Inhibitory diameter with Escherichia coli [10], in the assay with Escherichia coli [12] and with Escherichia coli [15] were 25 mm, “Not toxic” and “Not toxic”, respectively. Also, the growth zone diameter in the assay on Escherichia coli [11], with Escherichia coli [13] and with Escherichia coli [14] was 25 mm each time.
For the molecule `CC(=O)N(O)CCCNC(=O)CN(CC(=O)NCCCN(O)C(C)=O)CC(=O)NCCCN(O)C(C)=O`, the Inhibitory diameter in the assay on Escherichia coli [16] was 25 mm; in the assay on Escherichia coli [17] it was “Not toxic”; in the assay on Escherichia coli [18] it was “Not toxic”; in the assay with Escherichia coli [20], “Not toxic”. The growth zone diameter in the assay with Escherichia coli [19] was 25 mm.
In the case of `CC(=O)N(O)CCCNC(=O)c1cc(C(=O)NCCCN(O)C(C)=O)cc(C(=O)NCCCN(O)C(C)=O)c1`, the Inhibitory diameter entry in the assay with Escherichia coli [21], with Escherichia coli [22], in the assay on Escherichia coli [23], with Escherichia coli [24], in the assay on Escherichia coli [25] and with Escherichia coli [26] was “Not toxic” in each case.
For `CC(=O)N(O)CCCNC(=O)c1cccc(C(=O)NCCCN(O)C(C)=O)n1`, the Inhibitory diameter entry is “Not toxic” in the assay with Escherichia coli [27], 25 mm in the assay with Escherichia coli [28], “Not toxic” in the assay with Escherichia coli [29] and “Not toxic” in the assay on Escherichia coli [30].
As for `CC(=O)N(O)CCCCCNC(=O)c1cc(C(=O)NCCCCCN(O)C(C)=O)cc(C(=O)NCCCCCN(O)C(C)=O)c1`, the Inhibitory diameter result in the assay on Escherichia coli [31], in the assay on Escherichia coli [32], in the assay on Escherichia coli [33], in the assay with Escherichia coli [34], with Escherichia coli [35] and in the assay with Escherichia coli [36] was “Not toxic” in each case.
On to `CC(=O)N(O)CCCNC(=O)CC(CC(=O)NCCCN(O)C(C)=O)C(=O)NCCCN(O)C(C)=O`, for which the Inhibitory diameter entry with Escherichia coli [27] is “Not toxic”; in the assay with Escherichia coli [28], 25 mm; with Escherichia coli [29], “Not toxic”; with Escherichia coli [30], “Not toxic”.
On to FERRICHROME, for which the Inhibitory diameter result in the assay on Escherichia coli [37], in the assay on Escherichia coli [12] and in the assay on Escherichia coli [15] was “Not toxic” each time.
For the molecule `CC(=O)N(O)CCCCCNC(=O)CC(O)(CC(=O)NCCCCCN(O)C(C)=O)C(=O)O` [ARTHROBACTIN], the Inhibitory diameter is < 10 mm with Escherichia coli [10], “Not toxic” in the assay on Escherichia coli [12] and “Not toxic” with Escherichia coli [15]. For the same molecule, the growth zone diameter in the assay with Escherichia coli [11], with Escherichia coli [13] and in the assay with Escherichia coli [14] was < 10 mm in each case.
`CC(=O)N(O)CCCCCNC(=O)c1cccc(C(=O)NCCCCCN(O)C(C)=O)n1`: the Inhibitory diameter entry in the assay on Escherichia coli [27] is “Not toxic”; in the assay on Escherichia coli [28], 25 mm; in the assay on Escherichia coli [29], “Not toxic”; with Escherichia coli [30], “Not toxic”.
With `O=C(N[C@H]1COC(=O)[C@@H](NC(=O)c2cccc(O)c2O)COC(=O)[C@@H](NC(=O)c2cccc(O)c2O)COC1=O)c1cccc(O)c1O` [ENTEROBACTIN], in the assay with Escherichia coli [38], the growth zone diameter amounted to 25 mm.

These data come from ChEMBL document CHEMBL1122956, “Artificial siderophores. 1. Synthesis and microbial iron transport capabilities” (1985).
